According to ChEMBL document CHEMBL3112459, “Synthesis and assay of retro-α4β1 integrin-targeting motifs” (Eur J Med Chem, 2014):
pIC50, pKi: −log10 of the molar value. Numbered stars: 1 amine (or outer) side, 2 acyl side, 3 side chain; on linkers, the order of the positions; unused ones are H or OH. Square brackets hold non-standard residues; d marks the D form. Peptide text beside a SMILES is read from it. * marks the point of attachment. X1 = O=C(Cc1ccc(N[*:1])cc1)[*:2]; NH(2-Me-phenyl) = Cc1ccccc1N*; CO = O=C([*:1])[*:2]

How the values were obtained:
[1] = target: T1, Integrin alpha-4/beta-1 (Homo sapiens, UniProt P05556+P13612); assay: Inhibition of human alpha4beta1 integrin expressed in human Jurkat cells assessed as inhibition of cell adhesion to VCAM-1; assay type: cell-based
T1 sequence (P05556 whole entry): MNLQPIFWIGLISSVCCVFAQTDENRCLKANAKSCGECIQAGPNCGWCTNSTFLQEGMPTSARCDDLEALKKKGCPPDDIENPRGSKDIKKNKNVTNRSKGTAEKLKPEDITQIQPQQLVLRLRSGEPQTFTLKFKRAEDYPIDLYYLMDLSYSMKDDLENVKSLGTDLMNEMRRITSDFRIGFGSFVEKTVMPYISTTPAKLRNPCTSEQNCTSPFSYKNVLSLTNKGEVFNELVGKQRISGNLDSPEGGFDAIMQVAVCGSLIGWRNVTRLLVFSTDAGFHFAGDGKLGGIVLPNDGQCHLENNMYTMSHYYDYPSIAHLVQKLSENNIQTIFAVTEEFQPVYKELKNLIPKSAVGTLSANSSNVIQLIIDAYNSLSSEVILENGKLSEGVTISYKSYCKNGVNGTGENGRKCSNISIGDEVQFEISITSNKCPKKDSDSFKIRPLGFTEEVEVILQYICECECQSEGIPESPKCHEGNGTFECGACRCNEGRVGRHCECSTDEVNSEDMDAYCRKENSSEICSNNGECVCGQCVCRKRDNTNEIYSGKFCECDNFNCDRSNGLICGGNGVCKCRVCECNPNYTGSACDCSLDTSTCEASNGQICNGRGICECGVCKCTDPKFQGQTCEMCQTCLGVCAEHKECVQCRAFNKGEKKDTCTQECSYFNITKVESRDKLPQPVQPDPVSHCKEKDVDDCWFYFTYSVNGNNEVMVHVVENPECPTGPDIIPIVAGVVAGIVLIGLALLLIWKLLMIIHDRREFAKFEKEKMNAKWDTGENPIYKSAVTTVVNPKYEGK
T1 sequence (P13612 whole entry): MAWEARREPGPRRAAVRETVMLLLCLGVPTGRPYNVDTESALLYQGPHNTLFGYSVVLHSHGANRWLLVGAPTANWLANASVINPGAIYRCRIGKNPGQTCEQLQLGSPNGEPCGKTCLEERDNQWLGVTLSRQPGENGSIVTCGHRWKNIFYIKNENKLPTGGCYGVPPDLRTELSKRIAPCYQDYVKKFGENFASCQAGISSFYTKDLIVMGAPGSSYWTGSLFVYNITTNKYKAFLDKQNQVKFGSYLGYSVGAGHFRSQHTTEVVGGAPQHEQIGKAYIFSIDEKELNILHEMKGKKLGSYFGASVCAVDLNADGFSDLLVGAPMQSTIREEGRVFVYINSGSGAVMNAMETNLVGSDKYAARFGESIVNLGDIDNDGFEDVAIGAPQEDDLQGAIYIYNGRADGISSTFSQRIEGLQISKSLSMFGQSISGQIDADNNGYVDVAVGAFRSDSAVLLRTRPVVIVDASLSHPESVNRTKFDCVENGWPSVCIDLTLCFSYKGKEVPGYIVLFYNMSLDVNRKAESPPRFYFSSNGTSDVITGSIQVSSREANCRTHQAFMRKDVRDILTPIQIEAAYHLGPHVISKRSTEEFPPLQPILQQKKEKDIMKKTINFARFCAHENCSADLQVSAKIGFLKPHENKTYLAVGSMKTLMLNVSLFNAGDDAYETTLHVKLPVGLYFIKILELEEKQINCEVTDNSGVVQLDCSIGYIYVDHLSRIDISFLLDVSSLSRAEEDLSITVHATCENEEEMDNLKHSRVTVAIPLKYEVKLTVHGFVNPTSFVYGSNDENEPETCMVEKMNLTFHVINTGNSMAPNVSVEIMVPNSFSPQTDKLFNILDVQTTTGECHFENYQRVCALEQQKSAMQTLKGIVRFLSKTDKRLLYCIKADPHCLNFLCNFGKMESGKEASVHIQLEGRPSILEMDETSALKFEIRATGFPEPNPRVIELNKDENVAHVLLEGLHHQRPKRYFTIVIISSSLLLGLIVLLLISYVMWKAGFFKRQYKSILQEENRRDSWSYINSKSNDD
Method in brief: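 Jurkat cells (5 × 10⁵ per well) adhered to wells coated overnight at 4 °C with human recombinant VCAM-1. Wells were blocked with 1% BSA/HBSS for 30 min at 37 °C. Data are mean ± S.E.M.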

[2] = target: T1, Integrin alpha-4/beta-1; assay: Displacement of [125I]-FN from human alpha4beta1 integrin expressed in human Jurkat cells by scintillation proximity assay; assay type: cell-based
Method in brief: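 Jurkat cells stably expressing human α4 integrin were the integrin source. The α4 integrin–anti-α4 antibody complex was captured on anti-rabbit IgG-coated scintillant microspheres. Soluble ¹²⁵I-human FN (~440 kDa) was the radioligand, incubated overnight, with counts read as cpm. IC50 values came from competition curves and were converted to Ki by Cheng–Prusoff. Data are mean ± S.E.M.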

[3] = target: Integrin alpha-V/beta-3 (Homo sapiens, UniProt P05106+P06756); assay: Inhibition of human alphavbeta3 integrin expressed in human SK-MEL-24 cells assessed as inhibition of cell adhesion to vitronectin; assay type: cell-based
Sequence of Integrin alpha-V/beta-3 (P05106 27-788 limits assumed): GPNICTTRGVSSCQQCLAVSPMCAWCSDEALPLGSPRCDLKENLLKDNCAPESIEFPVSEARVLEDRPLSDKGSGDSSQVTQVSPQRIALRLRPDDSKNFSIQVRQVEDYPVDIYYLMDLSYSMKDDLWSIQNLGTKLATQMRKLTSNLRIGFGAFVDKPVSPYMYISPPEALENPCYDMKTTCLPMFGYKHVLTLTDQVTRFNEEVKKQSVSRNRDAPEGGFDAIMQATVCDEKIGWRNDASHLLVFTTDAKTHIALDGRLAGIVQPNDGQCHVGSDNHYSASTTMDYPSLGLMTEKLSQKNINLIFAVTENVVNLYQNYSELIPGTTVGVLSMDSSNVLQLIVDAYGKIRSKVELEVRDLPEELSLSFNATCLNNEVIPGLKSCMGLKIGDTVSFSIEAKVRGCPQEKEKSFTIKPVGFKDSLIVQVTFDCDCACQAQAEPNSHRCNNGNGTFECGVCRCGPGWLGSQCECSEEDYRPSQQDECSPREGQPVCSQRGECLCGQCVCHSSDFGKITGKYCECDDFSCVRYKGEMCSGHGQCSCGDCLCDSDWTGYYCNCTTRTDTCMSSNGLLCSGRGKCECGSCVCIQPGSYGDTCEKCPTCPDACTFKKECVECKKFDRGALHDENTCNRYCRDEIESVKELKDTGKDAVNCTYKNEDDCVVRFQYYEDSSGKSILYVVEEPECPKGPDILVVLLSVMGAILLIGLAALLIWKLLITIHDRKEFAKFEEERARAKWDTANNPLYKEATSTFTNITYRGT
Sequence of Integrin alpha-V/beta-3 (P06756 31-889 limits assumed): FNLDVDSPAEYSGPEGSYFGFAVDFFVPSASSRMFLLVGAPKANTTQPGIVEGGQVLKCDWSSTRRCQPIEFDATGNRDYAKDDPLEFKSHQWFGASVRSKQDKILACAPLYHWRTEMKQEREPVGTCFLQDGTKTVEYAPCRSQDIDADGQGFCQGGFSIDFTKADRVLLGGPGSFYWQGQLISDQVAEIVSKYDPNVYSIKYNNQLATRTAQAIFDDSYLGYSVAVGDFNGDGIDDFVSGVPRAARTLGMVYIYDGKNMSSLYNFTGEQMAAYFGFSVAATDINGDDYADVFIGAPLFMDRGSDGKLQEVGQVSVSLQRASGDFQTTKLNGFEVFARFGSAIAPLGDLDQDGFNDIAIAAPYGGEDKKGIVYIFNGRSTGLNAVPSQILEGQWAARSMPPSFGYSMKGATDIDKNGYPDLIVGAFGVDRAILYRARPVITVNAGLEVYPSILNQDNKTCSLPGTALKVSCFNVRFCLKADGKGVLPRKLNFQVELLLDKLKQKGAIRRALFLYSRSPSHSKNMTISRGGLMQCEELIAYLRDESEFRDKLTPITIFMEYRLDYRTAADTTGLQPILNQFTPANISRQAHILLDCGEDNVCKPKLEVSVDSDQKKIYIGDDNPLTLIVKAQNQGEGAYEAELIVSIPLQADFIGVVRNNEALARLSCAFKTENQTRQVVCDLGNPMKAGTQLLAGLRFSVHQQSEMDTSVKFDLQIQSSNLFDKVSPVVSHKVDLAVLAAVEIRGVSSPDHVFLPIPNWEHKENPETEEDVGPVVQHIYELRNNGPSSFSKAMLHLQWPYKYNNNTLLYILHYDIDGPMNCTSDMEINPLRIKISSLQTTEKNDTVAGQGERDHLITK
Sequence of Integrin alpha-V/beta-3 (P06756 891-1048 limits assumed): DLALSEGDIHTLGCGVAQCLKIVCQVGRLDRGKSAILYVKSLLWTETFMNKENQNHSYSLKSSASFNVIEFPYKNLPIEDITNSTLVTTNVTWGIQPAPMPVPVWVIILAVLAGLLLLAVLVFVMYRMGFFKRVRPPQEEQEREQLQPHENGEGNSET

[4] = test system: SK-MEL-24; assay: Cytotoxicity against human SK-MEL-24 cells by trypan blue exclusion assay; assay type: cell-based
[5] = test system: Jurkat; assay: Cytotoxicity against human Jurkat cells by trypan blue exclusion assay; assay type: cell-based
[6] = (§1) Drug degradation in 100% mouse serum after 120 mins; assay type: ADME, cell-free; details: read-out: Drug degradation
Method in brief: (§2)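 Peptides were dissolved in Tris buffer pH 7.4, and aliquots of a 10 mM stock were added to mouse serum (10 µL into 190 µL). Incubation was at 37 °C for 120 min. Withdrawn aliquots were quenched with glacial acetonitrile to precipitate proteins and analysed by RP-HPLC and ESI-MS. Runs were in triplicate and repeated three times.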

[7] = test system: Serum; assay: as §1; assay type: ADME, cell-free; details: 2 h; method in brief: as §2

SMILES	pIC50 [1]	inhibition [1]	pIC50 [2]	pKi [2]	inhibition [2]	pIC50 [3]	metabolised at 2 h [6] [%]	Stability [7]	Activity [4]	Activity [5]
Cc1ccccc1NC(=O)Nc1ccc(CC(=O)N2CC[C@H](C(=O)N[C@@H](CC(=O)O)C(=O)OCc3ccccc3)C2)cc1	< 4.00	–	< 4.00	< 4.00	–	–	–	–	–	–
Cc1ccccc1NC(=O)Nc1ccc(CNC(=O)[C@H]2CCN(C(=O)[C@H](CC(=O)O)NC(=O)c3c(Cl)cccc3Cl)C2)cc1	< 4.00	–	5.41	5.62	Dose-dependent effect	–	–	–	–	–
Cc1ccccc1NC(=O)Nc1ccc(CC(=O)N[C@@H](CC(C)C)C(=O)N[C@@H](CC(=O)O)C(=O)N[C@H](C(=O)N2CCC[C@H]2C(=O)O)C(C)C)cc1 ({NH(2-Me-phenyl)-CO}-[X1]LDVP-OH)	–	Dose-dependent effect	–	–	Dose-dependent effect	–	–	Unstable	–	–
Cc1ccccc1NC(=O)Nc1ccc(CNC(=O)[C@H]2CCN(C(=O)C[C@H](NC(=O)c3c(Cl)cccc3Cl)C(=O)O)C2)cc1	< 4.00	–	< 4.00	< 4.00	–	–	–	–	–	–

Further compounds by rising pIC50 [1], results first:

pIC50 [1]	inhibition [1]	pIC50 [2]	pKi [2]	inhibition [2]	pIC50 [3]	metabolised at 2 h [6] [%]	Stability [7]	SMILES	Activity [4]	Activity [5]
7.03	Dose-dependent effect	6.54	6.74	Dose-dependent effect	< 4.00	< 5	–	Cc1ccccc1NC(=O)Nc1ccc(CNC(=O)[C@H]2CCN(C(=O)C[C@H](NC(=O)Cc3ccccc3)C(=O)O)C2)cc1	Non-toxic	Non-toxic
7.10	Dose-dependent effect	7.00	7.22	Dose-dependent effect	< 4.00	10	–	Cc1ccccc1NC(=O)Nc1ccc(CNC(=O)[C@H]2CCN(C(=O)[C@H](CC(=O)O)NC(=O)Cc3ccccc3)C2)cc1	Non-toxic	Non-toxic
